{"data": "Experimental data from different studies", "target": "Phosphorylase b kinase gamma catalytic chain, skeletal muscle/heart isoform (PHKG1, Homo sapiens, UniProt Q16816)", "note": "Each line is one published result; the experiments were not run side by side."}
{"SMILES": "COc1ncccc1-c1cnn2ccc(N3CCN(C(=O)OC(C)C)CC3)nc12", "observed": "binding", "technique": "competition with immobilised ligand", "tested at": "1 µM", "measurement": "remaining binding", "value": "100%"}
{"SMILES": "O=c1[nH]c2ccccc2n1C1CCN(Cc2ccc(-c3[nH]c4cc5ncnc5cc4nc3-c3ccccc3)cc2)CC1", "observed": "cell-free assay", "tested at": "0.5 µM", "measurement": "remaining signal", "value": "106%"}
{"SMILES": "Cn1cc(-c2cccc(N3CCc4c(sc5c4CC(C)(C)C5)C3=O)c2CO)cc(Nc2ccncn2)c1=O", "observed": "enzyme activity", "action": "inhibitor", "tested at": "1 µM", "measurement": "inhibition", "value": "6%"}
{"SMILES": "CC(C)(C)c1cc(C=C(C#N)C#N)cc(Br)c1O", "observed": "enzyme activity", "action": "inhibitor", "tested at": "0.5 µM", "measurement": "remaining activity", "value": "96.7%"}
{"SMILES": "Cn1cncc1[C@@](O)(COc1ccc(C#N)cc1-c1ccc(OC(F)(F)F)cc1)c1ccc(C#N)cc1", "observed": "cell-free assay", "technique": "competition with immobilised ligand", "tested at": "1 µM", "measurement": "remaining binding", "value": "95%"}
{"SMILES": "Cc1nn(C)cc1-c1nc2c(N3CCN(Cc4ccc(Cl)cc4)CC3)c(Cl)cnc2[nH]1", "observed": "binding", "technique": "competition with immobilised ligand", "tested at": "1 µM", "measurement": "remaining binding", "value": "100%"}
{"SMILES": "Cn1cc(-c2cc(F)cc(N3CCn4c(cc5c4CCCC5)C3=O)c2CO)cc(Nc2ccc(N3CCN(C4COC4)CC3)cn2)c1=O", "observed": "enzyme activity", "action": "inhibitor", "tested at": "0.1 µM", "measurement": "inhibition", "value": "6%"}
{"SMILES": "N#CC1(c2ccccn2)CCN(Cc2cc(C(=O)O)c(=O)n3ccccc23)CC1", "observed": "cell-free assay", "technique": "competition with immobilised ligand", "tested at": "1 µM", "measurement": "remaining binding", "value": "100%"}
{"SMILES": "COc1cc(Nc2ncc(F)c(Nc3ccc4c(n3)NC(=O)C(C)(C)O4)n2)cc(OC)c1OC", "observed": "binding", "tested at": "10 µM", "measurement": "inhibition", "value": "29%"}
{"SMILES": "Nc1ncc(-c2nc(N3CCOCC3)nc(N3CCOCC3)n2)c(C(F)F)n1", "observed": "binding", "technique": "competition with immobilised ligand", "tested at": "10 µM", "measurement": "remaining binding", "value": "94%"}
